Assay outcomes: PubChem BioAssay, several laboratories
Diaphorase inh: counter-screen for diaphorase-based assays: diaphorase inhibitors and chemical oxidizers. inhibition, % at 20 µM. hit rate 0.69% among 190,000. diaphorase resazurin-to-resorufin fluorescence, NADH, 16 min; bacterial (C. kluyveri) enzyme, not human;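 active = primary screen inhibition at 20 µM above a set limit, cut at about 50% in these data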
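Detection: fluorescence of resorufin formed from resazurin, Ex 544/Em 590 nm; test system: Clostridium kluyveri diaphorase enzyme; amount: 0.14 U/mL diaphorase, enzyme working solution; times: 16-min room-temperature incubation before reading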
WT yeast gro inh: growth inhibition of WT yeast, mitochondrial fusion screen. mitochondrial fusion phenotypic screen, WT strain. hit rate 2.1% among 190,000. AID 1362. inhibition, % at 10 µM; in the data active = inhibition above about 58%; tested in S. cerevisiae
G6PDH CS: counter-screen for G6PDH assay hits: L. mesenteroides G6PDH inhibition; inhibition, % at 5 µM; Purified L. mesenteroides G6PDH, diaphorase/resazurin coupled fluorescence, 45 min; hit rate 0.12% among 200,000
Diaphorase act: diaphorase activation or chemical reduction counter-screen; Diaphorase/resazurin coupled assay, resorufin fluorescence, 16 min; hits give high values; 1 = vehicle wells, 0 = NADH-free wells; activation factor at 20 µM; hit rate 0.005% among 190,000;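 active = diaphorase activity raised at least twofold by the compound at 20 µM; inactive = activation factor below 2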
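test system = bacterial diaphorase enzyme (C. kluyveri) | quantity = enzyme 0.07 U/mL final | reagent = NADH substrate 0.114 mM plus resazurin dye 0.1 mM, final | incubation = 16 min enzyme reaction, ambient temperature | buffer or medium = HEPES pH 7.4 buffer with MgCl2 and Tween 20 | signal = fluorescence of resorufin, 544 nm excitation, 590 nm emission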
Lmaj promast: reduces viability of Leishmania major promastigotes | resazurin fluorescence viability | inhibition, % at 10 µM | hit rate 9% among 200,000 | AID 1063;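 also: promastigotes grown with compound for 44 hours at 28 °C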
Each line names hits and unclear results; the compound was inactive in the other large screens. Rows were chosen to be rich in hits. Some 11% of all compounds tested hit in one or more screens of this group. Rule as the data show it, unless noted: active = inhibition above about 50%; inactive = the rest.

CC(=O)NC(Cc1ccc(C)cc1)C(=O)NC1CCN(c2ncccc2[N+](=O)[O-])CC1 (stereo not drawn)	none
Cc1ccccc1CN(c1ccc(C(=O)N2CCc3ccccc3C2)cc1)S(C)(=O)=O	Lmaj promast 70
Cc1cccc(CSC(Nc2ccc(F)cc2)=C(C#N)C#N)c1	WT yeast gro inh 80.2
CC(C)(C)n1nnnc1C(c1cccs1)N1CCCC2(CCCCC2)C1 (stereo not drawn)	WT yeast gro inh 77.7
Cc1nn2c(-c3ccccn3)ccnc2c1Br	none
O=C(c1cccs1)N1CCc2c([nH]c3ccccc23)C1c1ccccn1 (stereo not drawn)	Diaphorase inh 50
COc1ccc(OC)c(NC(=O)c2ccc(-n3cccn3)nc2)c1	none
COc1cccc(CNC(=O)C2CCCN(S(C)(=O)=O)C2)c1 (stereo not drawn)	none
CCOc1cc(S(=O)(=O)NCc2ccc3c(c2)OCO3)c(C)cc1C	none
NC(=S)Nc1ccc2cn[nH]c2c1	none
CC1CC(C)CN(CC(C)(C)NS(=O)(=O)c2ccccc2)C1 (stereo not drawn)	Lmaj promast 89
Cc1nn(CCCC(=O)Nc2cc(Oc3ccc(F)cc3)cc([N+](=O)[O-])c2)c(C)c1[N+](=O)[O-]	Lmaj promast 100
CCOc1ccc(N(CC(=O)NCC2CCCO2)S(=O)(=O)c2ccc(SC)cc2)cc1 (stereo not drawn)	none
COc1cc(C2C(C#N)=C(N)Oc3c2ccc2ccccc32)ccc1OCC(=O)Nc1ccc(C)cc1 (stereo not drawn)	Lmaj promast 69.1
C=CCN(CC=C)CCOc1cccc2ccccc12	Lmaj promast 62.0
O=S(=O)(Nc1nc2ccccc2nc1Nc1cccc(S(=O)(=O)N2CCCCC2)c1)c1ccccc1	Lmaj promast 69.0
O=C(C1CCN(CCCc2ccccc2)CC1)N(CCc1ccccc1)Cc1ccccc1	Lmaj promast 91
O=C(NC1=NCCS1)c1cccc2ccccc12	WT yeast gro inh 81
Fc1ccc(/C=N/Nc2ccccn2)cc1	Lmaj promast 69.2
COc1ccc(/C=C(\CC(=O)O)c2nc3ccccc3s2)cc1O	none
COc1ccc(CCN(C(=O)C(F)(F)F)C(C(=O)NC2CCCC2)c2cccs2)cc1 (stereo not drawn)	Lmaj promast 62
COc1ccc(NC(=S)N(CCCN2CCOCC2)Cc2cn(C)c3ccccc23)cc1	none
O=C(O)c1ccc(COc2ccc(Cl)cc2)o1	none
CC(C)(C)CC(=O)Nc1ccc(Nc2ccccc2)cc1	none
CCOCCCNC(=O)C1CCCCN1S(=O)(=O)c1ccc(F)cc1 (stereo not drawn)	none
COC(=O)C1=CN(Cc2ccc(OC)cc2)C=C(C(=O)OC)C1c1ccsc1	Lmaj promast 100.2
O=C(NCCc1ccccc1)C1CCCN(C(=O)NC2CCCCC2)C1 (stereo not drawn)	none
O=C(c1cc(C2CC2)on1)N1CCN(c2ccccc2)CC1	none
O=C(O)c1cccc(NC(=S)N/N=C/c2cccc(O)c2)c1	none
CCN1CCN(c2cc(N3CCc4ccccc4C3)c(F)cc2[N+](=O)[O-])CC1	WT yeast gro inh 81, Lmaj promast 61
Cn1c(=O)c2c(nc(CN3CCN(C(c4ccccc4)c4ccccc4)CC3)n2CC(N)=O)n(C)c1=O	none
COc1cccc(NC(=O)CN(C)C(=O)COc2ccc3ccccc3c2)c1	none
Cc1cc(C)cc(NC(=O)CSc2nc3c(oc4ccccc43)c(=O)n2-c2ccccc2)c1	Lmaj promast 61
C/C(CC(=O)NCc1ccco1)=N\NC(=O)C(c1ccccc1)c1ccccc1	none
O=C1CSC(c2ccc(Cl)cc2Cl)N1c1ccccn1 (stereo not drawn)	none
Oc1cccc(/C=N/Nc2ncnc3c2ncn3Cc2ccccc2)c1	Lmaj promast 66
Cc1ccc(NC(=O)/C(=C\c2ccccc2)NC(=O)/C=C/c2ccccc2)cc1	none
Cc1cc(-c2nn(-c3ccccc3F)cc2CN2CCC(C(N)=O)CC2)c(C)s1	none
CC1CCN(c2ccccc2NC(=O)c2ccc(F)cc2)CC1	WT yeast gro inh 72.4
O=C(Nc1cccc(S(=O)(=O)N2CCCC2)c1)c1ccc2c(=O)n3c(nc2c1)CCCCC3	Lmaj promast 82.4
COc1ccc(C(=O)C2CCCN(C3Cc4ccccc4C3)C2)cc1OC (stereo not drawn)	Lmaj promast 93 (no result: Diaphorase inh, Diaphorase act)
CC(C)c1ccccc1NC(=O)c1cccc(NC(=O)c2ccccc2)c1	Lmaj promast 91
CC(Sc1ccc2c(c1)OCCO2)C(=O)Nc1ncc(Cl)cc1Cl (stereo not drawn)	Diaphorase inh 64
Cc1[nH]c2ccccc2c1/C=N/NC(=O)CCC(=O)NCc1ccccc1	none
COc1cc(OC)nc(Oc2ccccc2C(=O)Oc2ccc(F)cc2Cl)n1	WT yeast gro inh 69.3
CC(=O)Nc1cccc(-c2csc(Nc3ccc(Cl)cn3)n2)c1	WT yeast gro inh 76
CC(=O)Nc1ccc(C(=O)N/N=C/c2ccccc2OCc2ccccc2)cc1	none
CCCCN(CCCC)S(=O)(=O)c1ccc(OC)c2ncccc12	Lmaj promast 74.6
O=C(NCCCN1CCOCC1)c1cc2ccccc2o1	Lmaj promast 79.5 (no result: WT yeast gro inh)
N=C(N)Cc1ccccc1Sc1ccccc1	Lmaj promast 98
CC(c1nnc(Sc2nnnn2-c2ccccc2)n1-c1ccc(F)cc1)N(C)C (stereo not drawn)	none
CC(=O)c1c(C)[nH]c(C(=O)CSc2nnc(-c3ccc(Cl)cc3)n2CC2CCCO2)c1C (stereo not drawn)	WT yeast gro inh 70.1
CCN(C(=O)COC(=O)/C=C/c1cccc([N+](=O)[O-])c1)c1ccccc1	none
Cc1cc(C(=O)C(=O)N(C)C)c(C)n1-c1ccc([N+](=O)[O-])cc1	none
CCNC(=S)N/N=C/c1cccc(OCc2c(F)cccc2Cl)c1	WT yeast gro inh 69.0
CCC(C)c1ccccc1NC(=O)COC(=O)CCc1cc(OC)c(OC)c(OC)c1 (stereo not drawn)	Lmaj promast 51
Cc1ccccc1C(=O)Oc1cccc(Nc2ncnc3ccccc23)c1	Lmaj promast 57 (no result: Diaphorase inh, WT yeast gro inh, G6PDH CS, Diaphorase act)
COc1ccc(Br)cc1S(=O)(=O)N1CC(C)OC(C)C1 (stereo not drawn)	none
O=c1c2ccccc2c(=O)n(Cc2ccccc2)n1Cc1ccccc1	none
COc1ccc(N2C(=O)CC(N3CCN(S(=O)(=O)c4cc(C)ccc4C)CC3)C2=O)cc1 (stereo not drawn)	none
CC1=N/C(=C/c2cccnc2)C(=O)O1	none
O=C(CSc1nc(-c2ccccc2)nc2c1Cc1ccccc1O2)Nc1ccccc1	none
COc1cccc(/C=C/C(=O)OCC(=O)c2c[nH]c3ccccc23)c1OC	none
O=C(CN1CCCCC1)N/N=C/c1cc2ccccc2nc1Cl	none
